Here are results for six molecules from paper PMC9037101 (RSC Advances, 2021).

Data set [1] is classed as in vivo, Sprague-Dawley (SD) rats. Particulars: for AUC(0-inf) / AUC(0-t) / Cmax / Tmax / half-life: male, Sprague-Dawley, plasma, po, 15 mL kg^−1; for AUC(0-inf) / AUC(0-t) / Cmax / Tmax / half-life / absorption into blood (in words): rat; for absorption into blood (in words): oral administration of extract.
Data set [2] in a line: Stability of the analytes in rat plasma QC samples. Format: in vitro ADME. Particulars: for Free-thaw stability: Measured concentration / Free-thaw stability: Accuracy: 3 free thaw cycles; for Free-thaw stability: Accuracy / Long-tern stability: Accuracy: relative error; for Long-tern stability: Accuracy / Long-tern stability: Measured concentration: −20 °C for 21 d; for Short-tern stability: Measured concentration: room temperature for 8 h. In a few lines:
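Rat (SD male) plasma QC samples at low, medium and high levels, six replicates each. Storage conditions: 4 h at room temperature after preparation, 8 h at room temperature (short-term), 21 days at −20 °C (long-term), and three freeze (−20 °C)/thaw (room temperature) cycles over three consecutive days. Samples were methanol-precipitated with internal standard and measured by HPLC-MS/MS. Stability was reported as relative error.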

Where [3] appears, read: double-peak phenomenon, rat plasma, oral extract.

Broadly, the AUC(0-inf) is the area under the concentration-time curve extrapolated to infinity. A high value points to high exposure. One may read the AUC(0-t) as the area under the concentration-time curve up to a stated or last time point. A low value points to less exposure. The Cmax is the maximum level reached in the sampled fluid or tissue. One may read the Tmax as the time at which the peak concentration occurs. Usually half-life stands for the time in which the quantity being followed falls by half. Higher therefore signals slow decline. Turning to `O=c1c(O)c(-c2ccc(O)c(O)c2)oc2cc(O)cc(O)c12` [Quercetin, quercetin], in data set [1], the AUC(0-inf) was 18.2 ng·h/mL, the area under the curve AUC(0-t) was 9.31 ng·h/mL, the peak level (Cmax) was 20.1 ± 24.9 ng/mL and the Tmax was 5 min. In data set [1], the half-life stood at 46.03 ± 0.09 min and the “absorption into blood (in words)” value was “rapidly absorbed”. In data set [2] (high QC spiked concentration), the “Free-thaw stability: Measured concentration” value worked out at 67.46 ± 2.42 ng/mL, the “Free-thaw stability: Accuracy” value stood at 4.62%, the “Long-tern stability: Accuracy” value was determined as 6.02% and the “Short-tern stability: Measured concentration” value (from here on “Short-tern stability”) came out at 66.98 ± 7.47 ng/mL. For the same molecule, the “Long-tern stability: Measured concentration” value in data set [2] (high QC spiked concentration) came to 68.36 ± 3.68 ng/mL. Moreover, in data set [2] (low QC spiked concentration), the “Free-thaw stability: Measured concentration” value stood at 2.78 ± 0.89 ng/mL, the “Free-thaw stability: Accuracy” value was found to be 5.30%, the “Long-tern stability: Accuracy” value stood at 3.03% and the “Short-tern stability” value amounted to 2.80 ± 1.62 ng/mL. The “Long-tern stability: Measured concentration” value in data set [2] (low QC spiked concentration) is 2.72 ± 0.32 ng/mL. Further, in data set [2] (medium QC spiked concentration), the “Free-thaw stability: Measured concentration” value came out at 17.48 ± 1.19 ng/mL, the “Free-thaw stability: Accuracy” value came out at 6.72%, the “Long-tern stability: Accuracy” value turned out to be 5.43% and the “Short-tern stability” value is 17.12 ± 1.22 ng/mL. In data set [2] (medium QC spiked concentration), the “Long-tern stability: Measured concentration” value worked out at 17.27 ± 2.69 ng/mL.

On to `O=c1cc(-c2ccc(O)c(O)c2)oc2cc(O)cc(O)c12` [Luteolin, luteolin], for which, in data set [1], the AUC(0-inf) is 35.4 ng·h/mL, the Cmax is 77.4 ± 25.7 ng/mL, the Tmax is 5 min and the half-life turned out to be 36.08 ± 0.24 min. Besides, in data set [2] (high QC spiked concentration), the “Free-thaw stability: Measured concentration” value stood at 258.35 ± 4.86 ng/mL, the “Free-thaw stability: Accuracy” value stood at 4.35%, the “Long-tern stability: Accuracy” value is on record as 5.43% and the “Short-tern stability” value is 260.55 ± 0.49 ng/mL. In addition, the “Long-tern stability: Measured concentration” value in data set [2] (high QC spiked concentration) stood at 261.02 ± 4.65 ng/mL. For the same molecule, in data set [2] (low QC spiked concentration), the “Free-thaw stability: Measured concentration” value is 6.60 ± 0.18 ng/mL, the “Free-thaw stability: Accuracy” value amounted to 4.43%, the “Long-tern stability: Accuracy” value is on record as 6.01% and the “Short-tern stability” value amounted to 6.76 ± 0.18 ng/mL. In addition, the “Long-tern stability: Measured concentration” value in data set [2] (low QC spiked concentration) was found to be 6.7 ± 0.76 ng/mL. Moreover, in data set [2] (medium QC spiked concentration), the “Free-thaw stability: Measured concentration” value was determined as 66.03 ± 2.64 ng/mL, the “Free-thaw stability: Accuracy” value amounted to 6.21%, the “Long-tern stability: Accuracy” value came out at 8.32% and the “Short-tern stability” value was 64.88 ± 0.92 ng/mL. In data set [2] (medium QC spiked concentration), the “Long-tern stability: Measured concentration” value came out at 67.34 ± 3.63 ng/mL.

As to `O=c1cc(-c2ccc(O)cc2)oc2cc(O)cc(O)c12` [Apigenin, apigenin], in data set [1] (setting [3]), the “time of first peak of the plasma concentration–time curve” value is 5 min and the “time of second peak of the plasma concentration–time curve” value is 180 min. For the same molecule, in data set [1], the highest level (Cmax) was 146 ± 14.9 ng/mL, the Tmax is 180 min, the half-life was 298.5 ± 0.16 min and the “absorption into blood (in words)” value is “absorbed very slowly”. In data set [2] (high QC spiked concentration), the “Free-thaw stability: Measured concentration” value was determined as 494.36 ± 4.99 ng/mL, the “Free-thaw stability: Accuracy” value is recorded as 5.51%, the “Long-tern stability: Accuracy” value stood at 3.51% and the “Short-tern stability” value worked out at 490.89 ± 7.31 ng/mL. Also, in data set [2] (high QC spiked concentration), the “Long-tern stability: Measured concentration” value was 484.98 ± 5.09 ng/mL. Moreover, in data set [2] (low QC spiked concentration), the “Free-thaw stability: Measured concentration” value was determined as 7.34 ± 0.32 ng/mL, the “Free-thaw stability: Accuracy” value was found to be 3.67%, the “Long-tern stability: Accuracy” value was 7.06% and the “Short-tern stability” value was 7.17 ± 1.91 ng/mL. For the same molecule, in data set [2] (low QC spiked concentration), the “Long-tern stability: Measured concentration” value worked out at 7.58 ± 0.51 ng/mL. Besides, in data set [2] (medium QC spiked concentration), the “Free-thaw stability: Measured concentration” value stood at 124.68 ± 6.33 ng/mL, the “Free-thaw stability: Accuracy” value is on record as 6.63%, the “Long-tern stability: Accuracy” value is listed as 6.48% and the “Short-tern stability” value was determined as 123.78 ± 2.47 ng/mL. The “Long-tern stability: Measured concentration” value in data set [2] (medium QC spiked concentration) turned out to be 124.51 ± 4.02 ng/mL.

As to `COc1ccc(-c2cc(=O)c3c(O)cc(O)cc3o2)cc1` [Acacetin, acacetin], in data set [1], the AUC(0-inf) was 17.7 ng·h/mL, the AUC(0-t) was 15.3 ng·h/mL, the Cmax worked out at 31.9 ± 17.6 ng/mL and the Tmax is 10 min. Moreover, in data set [1], the half-life stood at 96.87 ± 0.12 min and the “absorption into blood (in words)” value is recorded as “rapidly absorbed”. Further, in data set [2] (high QC spiked concentration), the “Free-thaw stability: Measured concentration” value turned out to be 108.48 ± 6.51 ng/mL, the “Free-thaw stability: Accuracy” value is 6.21%, the “Long-tern stability: Accuracy” value is 3.46% and the “Short-tern stability” value was determined as 107.02 ± 3.38 ng/mL. Besides, in data set [2] (high QC spiked concentration), the “Long-tern stability: Measured concentration” value is 105.68 ± 9.65 ng/mL. Moreover, in data set [2] (low QC spiked concentration), the “Free-thaw stability: Measured concentration” value came out at 4.81 ± 0.22 ng/mL, the “Free-thaw stability: Accuracy” value was found to be 4.11%, the “Long-tern stability: Accuracy” value came out at 4.11% and the “Short-tern stability” value stood at 4.69 ± 0.36 ng/mL. Besides, the “Long-tern stability: Measured concentration” value in data set [2] (low QC spiked concentration) is 4.81 ± 0.27 ng/mL. In data set [2] (medium QC spiked concentration), the “Free-thaw stability: Measured concentration” value was determined as 26.99 ± 4.36 ng/mL, the “Free-thaw stability: Accuracy” value was determined as 3.13%, the “Long-tern stability: Accuracy” value amounted to 1.38% and the “Short-tern stability” value was 27.31 ± 5.34 ng/mL. Moreover, the “Long-tern stability: Measured concentration” value in data set [2] (medium QC spiked concentration) turned out to be 26.53 ± 3.21 ng/mL.

Consider `C[C@@H]1O[C@@H](OC[C@H]2O[C@@H](Oc3c(-c4ccc(O)c(O)c4)oc4cc(O)cc(O)c4c3=O)[C@H](O)[C@@H](O)[C@@H]2O)[C@H](O)[C@H](O)[C@H]1O` [Rutin], for which, in data set [1], the AUC(0-t) is 50.7 ng·h/mL, the Cmax came out at 131 ± 18.3 ng/mL, the Tmax was 5 min and the “absorption into blood (in words)” value was “rapidly absorbed”. For the same molecule, the “AUC0–∞ (mean ± SD)” value in data set [1] (rat plasma, single oral administration of extract 15 mL kg^−1, n = 6) amounted to 3039.62 ± 54.07 ng/L/h. Further, in data set [2] (high QC spiked concentration), the “Free-thaw stability: Measured concentration” value came to 437.7 ± 10.02 ng/mL, the “Free-thaw stability: Accuracy” value is listed as 4.58%, the “Long-tern stability: Accuracy” value is recorded as 2.55% and the “Short-tern stability” value worked out at 426.82 ± 18.15 ng/mL. In addition, the “Long-tern stability: Measured concentration” value in data set [2] (high QC spiked concentration) was 429.20 ± 19.79 ng/mL. Further, in data set [2] (low QC spiked concentration), the “Free-thaw stability: Measured concentration” value came out at 6.2 ± 1.88 ng/mL, the “Free-thaw stability: Accuracy” value is listed as 2.48%, the “Long-tern stability: Accuracy” value worked out at 4.30% and the “Short-tern stability” value came to 6.36 ± 6.81 ng/mL. Besides, the “Long-tern stability: Measured concentration” value in data set [2] (low QC spiked concentration) was determined as 6.31 ± 5.88 ng/mL. In addition, in data set [2] (medium QC spiked concentration), the “Free-thaw stability: Measured concentration” value turned out to be 110.30 ± 8.24 ng/mL, the “Free-thaw stability: Accuracy” value was 7.54%, the “Long-tern stability: Accuracy” value is reported as 4.68% and the “Short-tern stability” value is 108.48 ± 7.41 ng/mL. The “Long-tern stability: Measured concentration” value in data set [2] (medium QC spiked concentration) turned out to be 107.37 ± 9.98 ng/mL.

`C[C@@H]1O[C@@H](O[C@@H]2[C@@H](O)[C@H](OCCc3ccc(O)c(O)c3)O[C@H](CO)[C@H]2OC(=O)/C=C/c2ccc(O)c(O)c2)[C@H](O)[C@H](O)[C@H]1O` [Acteoside, acteoside]: in data set [1], the highest concentration (Cmax) was determined as 650 ± 16.4 ng/mL, the Tmax is 10 min, the half-life came out at 46.8 ± 0.35 min and the “absorption into blood (in words)” value was “rapidly absorbed”. Also, in data set [2] (high QC spiked concentration), the “Free-thaw stability: Measured concentration” value stood at 2132.91 ± 11.91 ng/mL, the “Free-thaw stability: Accuracy” value was 5.21%, the “Long-tern stability: Accuracy” value is reported as 6.94% and the “Short-tern stability” value was 2150.14 ± 11.92 ng/mL. Further, the “Long-tern stability: Measured concentration” value in data set [2] (high QC spiked concentration) is 2167.98 ± 18.52 ng/mL. Moreover, in data set [2] (low QC spiked concentration), the “Free-thaw stability: Measured concentration” value came to 2.1 ± 0.14 ng/mL, the “Free-thaw stability: Accuracy” value is 3.45%, the “Long-tern stability: Accuracy” value came out at 1.97% and the “Short-tern stability” value is 2.11 ± 0.13 ng/mL. In addition, the “Long-tern stability: Measured concentration” value in data set [2] (low QC spiked concentration) came out at 2.07 ± 0.12 ng/mL. Further, in data set [2] (medium QC spiked concentration), the “Free-thaw stability: Measured concentration” value is 544.87 ± 4.54 ng/mL, the “Free-thaw stability: Accuracy” value worked out at 4.92%, the “Long-tern stability: Accuracy” value is 4.16% and the “Short-tern stability” value was 548.82 ± 2.92 ng/mL. The “Long-tern stability: Measured concentration” value in data set [2] (medium QC spiked concentration) came to 540.92 ± 9.44 ng/mL.
